Only some compounds are listed: those with a hit (about 4.6% of all), similar ones and a draw of the others.
TAAR1 ag – agonists of human TAAR1; CHO RD-HGA16 TAAR1, Fluo-8 calcium fluorescence; vehicle wells 0%, saturating PEA agonist 100%; activation, % at 3 µM; 360,000 tested, 0.99% active;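 active = activation above the mean activation of all test compounds in the run plus 3 SD, cut at about 38% in these data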
Target sequence (Q96RJ0 whole entry, looked up): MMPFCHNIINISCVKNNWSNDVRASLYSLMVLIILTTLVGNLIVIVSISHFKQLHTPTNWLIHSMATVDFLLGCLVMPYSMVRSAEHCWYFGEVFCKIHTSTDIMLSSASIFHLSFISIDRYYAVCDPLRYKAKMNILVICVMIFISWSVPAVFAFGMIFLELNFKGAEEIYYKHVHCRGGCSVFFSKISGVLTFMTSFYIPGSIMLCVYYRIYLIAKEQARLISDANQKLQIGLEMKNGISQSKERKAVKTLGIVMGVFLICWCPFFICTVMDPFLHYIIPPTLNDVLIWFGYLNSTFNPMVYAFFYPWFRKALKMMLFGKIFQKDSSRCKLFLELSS
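Test system: RD-HGA16 (CHO) cells co-expressing Gα16 and hTAAR1; dosing: one-point dosing at 3 µM (nominal); timing: 17-24 h seeding, 75 min 37 °C dye, 30 min RT; signal: kinetic Fluo-8 calcium fluorescence; read-out basis: % activation relative to PEA EC100 response; controls: DMSO and PEA EC100; replicates: n 1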
TAAR1 antagonist – antagonists of human TAAR1 | Q96RJ0 | CHO RD-HGA16 TAAR1, Fluo-8 calcium fluorescence, antagonist | inhibition, % at 3 µM | 360,000 tested, 1.5% active;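 active = inhibition above a per-plate cutoff, the mean inhibition of test compounds on that plate plus 3 SD, cut at about 49% in these data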;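 also: 0% = DMSO plus EC80 beta-PEA response and 100% = DMSO alone without agonist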
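Test system: RD-HGA16 CHO cells with stable hTAAR1 and Gα16 / Probe or stimulus: EC80 β-phenethylamine stimulus / Times: seeding 17-24 h prior, 75-min 37 °C, 30-min RT dye loading / Detection: Fluo-8 calcium-sensitive fluorescence / Read-out basis: % inhibition scaled between DMSO and EC80 PEA controls / Repeats: singlicate, one well per test compound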
GPR7 antagonist – human neuropeptides B/W receptor 1 antagonism; 290,000 tested, 1.1% active; inhibition, % at 4.4 µM; AID 1861; GPR7-expressing cells, fluorescence antagonist assay; in the data active = inhibition above about 16%, passing the limit was not always enough;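 also: cells stimulated with the agonist NPW; 0% = agonist with vehicle and 100% = vehicle without agonist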
Target sequence (P48145 whole entry, looked up): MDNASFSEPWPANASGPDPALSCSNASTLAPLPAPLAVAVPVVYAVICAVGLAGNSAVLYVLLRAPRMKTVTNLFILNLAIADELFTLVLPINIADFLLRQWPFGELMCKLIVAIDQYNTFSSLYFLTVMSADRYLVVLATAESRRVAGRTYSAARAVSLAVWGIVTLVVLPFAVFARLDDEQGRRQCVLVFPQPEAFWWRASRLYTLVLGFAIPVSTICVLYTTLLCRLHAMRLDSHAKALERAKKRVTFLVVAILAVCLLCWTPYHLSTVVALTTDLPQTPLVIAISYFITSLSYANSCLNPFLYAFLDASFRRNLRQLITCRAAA
CHO parental Ca – signal in parental CHO cells, OX1R antagonist counter-screen; parental CHO-K1, ATP-induced calcium, Fluo-8 fluorescence; inhibition, % at 5.6 µM; 330,000 tested, 0.63% active; AID 463079;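 active = inhibition above that plate's mean sample inhibition plus 3 SD, cut at about 26% in these data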;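 also: 0% = ATP-challenged DMSO wells and 100% = DMSO wells without ATP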
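Measured by: calcium-sensitive Fluo-8 fluorescence / Test system: CHO parental line / Controls: ATP-challenged DMSO wells low, unchallenged DMSO wells high / Measure: % inhibition / Compound: single nominal dose of 5.6 µM per compound / Replicates: single well per compound, no replicates / Reagent: ATP as calcium-mobilizing challenge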
OX1R antag-1 – human HCRTR1 antagonism. 330,000 tested, 0.43% active. inhibition, % at 5 µM. CHO/OX1R cells, Fluo-8 calcium fluorescence, orexin A;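 active = inhibition above its plate's threshold, mean inhibition of all tested compounds on the plate plus 3 SD, cut at about 37% in these data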;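 also: 0% = orexin A challenge wells and 100% = SB-334867-A antagonist wells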
OX1R antag-2 – antagonists of human orexin 1 receptor (OX1R); O43613; OX1R-expressing cells, FRET antagonist read-out; inhibition, % at 6.6 µM; 330,000 tested, 1.8% active; AID 485270; in the data active = inhibition mostly above about 38%, no sharp cut-off; inactive = mostly below about 40%;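 also: 0% = agonist challenge alone and 100% = reference antagonist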
TAAR1 ag confirm – human TAAR1 agonism, confirmed. activation, % at 3 µM. shares compounds with TAAR1 ag. 2,400 tested, 82% active. CHO RD-HGA16 TAAR1, Fluo-8 calcium fluorescence; scaled: DMSO 0%, maximal phenethylamine 100%;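 active = activation above a cutoff set at the run's mean compound activation plus 3 SD, cut at about 39% in these data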
Ga16 ag counter – nonselective agonism, TAAR1 counter-screen | shares compounds with TAAR1 ag | CHO-Ga16 parental, Fluo-8 calcium fluorescence; normalized to maximal ATP response, DMSO zero | activation, % at 3 µM | 2,400 tested, 50% active;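 active = activation above the run cutoff, the mean activation over all tested wells plus 3 SD, cut at about 12% in these data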;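 also: 0% = DMSO wells and 100% = maximal ATP response on the peak over basal ratio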
TAAR1 desens – human TAAR1 agonist that also desensitizes the receptor. inhibition, % at 3 µM. AID 651951. 2,400 tested, 46% active. shares compounds with TAAR1 ag. CHO RD-HGA16 hTAAR1, Fluo-8 calcium, beta-PEA response inhibition;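 active = inhibition above the run cutoff, the mean inhibition of all test compounds plus 3 SD, cut at about 49% in these data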;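 also: beta-PEA stimulus applied at its EC80; loss of beta-PEA calcium signal after compound pretreatment read as receptor desensitization; 0% = DMSO with beta-PEA at EC80 and 100% = DMSO alone without agonist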
Ga16 nonsel ant – counter-screen for TAAR1 agonists: nonselective Ga16 antagonists; shares compounds with TAAR1 ag; CHO-Ga16 ATP-induced calcium, Fluo-8 fluorescence; inhibition, % at 3 µM; 2,400 tested, 39% active;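 active = inhibition above the plate's mean compound inhibition plus 3 SD, computed per plate, cut at about 22% in these data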;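 also: 0% = EC80 ATP with DMSO and 100% = DMSO wells without ATP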
Numbers without * were called inactive; . = no result given.

SMILES	TAAR1 ag	TAAR1 antagonist	GPR7 antagonist	CHO parental Ca	OX1R antag-1	OX1R antag-2	TAAR1 ag confirm	Ga16 ag counter	TAAR1 desens	Ga16 nonsel ant
CCOC(=O)[C@]12CCC=C1N(Cc1ccc3c(c1)OCO3)C(=O)[C@H](CC(=O)N1CCSCC1)C2	2	16	.	.	.	.	.	.	.	.
CCOC(=O)[C@]12CCC=C1N(Cc1ccco1)C(=O)[C@H](CC(=O)NCCc1ccccc1OC)C2	62*	0	.	.	.	.	69*	-1	43	11
CCn1c(=O)c2[nH]c(Cl)nc2n(CC)c1=O	1	-13	.	.	.	.	.	.	.	.
Cc1ccccc1OCCn1c(=O)oc2ccccc21	17	26	10	3	-3	25	.	.	.	.
O=C(COc1ccc(Cl)cc1Cl)NC(=S)N1CCCc2ccccc21	51*	-16	-4	-10	1	37	30	6	2	9
O=C(NC1CCCCC1)C(=S)NCCc1ccccc1	58*	33	-14	-16	-25	14	76*	2	62*	20
O=C(O)COCC(=O)NCc1csc2ccccc12	51*	-40	-7	-11	-4	1	55*	0	26	6
COc1ccccc1C(=O)NNC(=S)NC(=O)c1cccs1	106*	16	-4	18	20	34	103*	77*	44	38*
COc1ccc(Cc2c(-c3ccc(C#N)cc3)nc3c(Cl)cc(C(F)(F)F)cn23)c(C)c1	-1	-11	.	.	.	.	.	.	.	.
Cc1ccccc1Cn1c(O)c(N=NC(=S)Nc2ccccc2F)c2ccccc21	-1	11	-15	-3	-37	2	.	.	.	.
CC(Oc1ccc(Cl)cc1Cl)C(=O)Nc1ccc(N2CCN(C)CC2)cc1 (configuration not stated)	53*	5	3	-18	-17	8	60*	6	32	12
C/C(=N\Nc1ncnc2sc(C)c(C)c12)c1ccccn1	135*	104*	6	79*	90*	34	95*	95*	84*	86*
CN1CCN(C(=O)C2Cc3c(-c4cccc(F)c4)ccnc3O2)CC1 (configuration not stated)	1	-14	.	.	.	.	.	.	.	.
C[C@H]1COc2cc(NCCO)ccc2S(=O)(=O)N1	1	-12	.	.	.	.	.	.	.	.
COc1ccc(-c2c(C#Cc3ccsc3)c3cc(-c4ccc5[nH]ccc5c4)ccc3n2C)cc1	1	14	.	10	13	7	.	.	.	.
O=C1C(NS(=O)(=O)c2cccs2)=C(N2CCN(c3cccc(C(F)(F)F)c3)CC2)C(=O)c2ccccc21	4	12	0	-2	-35	46	.	.	.	.
O=C(c1nc2ncccn2n1)N1CCc2ccccc2C1	51*	21	-12	-10	0	7	71*	0	28	6
CC(=O)c1ccc(NC(=O)Nc2ccccc2)cc1	54*	15	12	-4	-6	14	68*	11	55*	14
COCCCN1C(=O)C(CC(=O)NCc2ccco2)CC(C(=O)N(C)C)=C1C (configuration not stated)	4	-5	.	.	.	.	.	.	.	.
O=C(NCC1CC1)c1ccc(Nc2nc3ccc(Br)cc3[nH]2)cc1	49*	93*	3	-28	-26	17	45*	2	67*	18
CC(=NNC(=S)N1CC2CCC(CC2)C1)c1ccncn1	2	-20	.	.	.	.	.	.	.	.
O=C(C(=O)N1CCC(Cc2ccccc2)CC1)c1ccccc1Br	-2	30	.	.	.	.	.	.	.	.
C[C@@H]1CN([C@@H](C)CO)C(=O)CCCn2cc(nn2)CO[C@H]1CN(C)C(=O)Nc1ccccc1F	1	-5	.	.	.	.	.	.	.	.
CC[C@H](NC(=O)[C@H]1O[C@@H](n2cnc3c(=O)[nH]c(N)nc32)[C@H](O)[C@@H]1O)c1ccccc1	1	-7	.	.	.	.	.	.	.	.
COc1ccc(-c2nc3ccc([N+](=O)[O-])cc3[nH]2)cc1	15	-22	11	0	-9	19	.	.	.	.
SMILES	TAAR1 ag	TAAR1 antagonist	GPR7 antagonist	CHO parental Ca	OX1R antag-1	OX1R antag-2	TAAR1 ag confirm	Ga16 ag counter	TAAR1 desens	Ga16 nonsel ant
Cc1ccc(C)c(N2CCN(C3C(=O)Nc4ccccc4-n4nnnc43)CC2)c1 (configuration not stated)	36	4	.	.	.	.	.	.	.	.
O=C(Nc1ccc(S(=O)(=O)Nc2ncccn2)cc1)c1ccccc1NS(=O)(=O)c1ccc(F)cc1	2	-4	5	3	-6	10	.	.	.	.
CCn1c2ccccc2c2cc(NC(=O)COc3ccc(OC)cc3)ccc21	13	0	-7	-14	-24	13	.	.	.	.
Cc1cccc(C(=O)NNC(=S)NC(=O)c2cccs2)c1	142*	60*	7	33*	32	12	120*	95*	75*	53*
CCCCn1c(SCc2cccc([N+](=O)[O-])c2)nc2ccsc2c1=O	2	21	3	-14	-5	30	.	.	.	.
Cc1ccc(NC(=O)N2CCCC(c3ccccc3)C2)cc1 (configuration not stated)	49*	21	-6	-5	-9	-1	58*	-1	33	3
COc1cc(C(C)=O)ccc1OCC(O)CNCC(O)c1ccccc1 (configuration not stated)	91*	36	0	-18	-27	-3	98*	3	74*	0
CC1Cc2ccccc2N1C(=O)CN1C(=O)NC(C)(c2ccc3c(c2)OCCO3)C1=O (configuration not stated)	53*	-5	13	-14	-17	10	43*	9	4	9
Cc1nc2ncnn2c(N2CCN(C(c3ccccc3)c3ccccc3)CC2)c1C	49*	39	-4	16	-5	1	27	15*	17	9
O=[N+]([O-])c1ccc2c(c1)nc1n2CCCCC1	1	13	-11	5	-4	15	.	.	.	.
CC(C)c1cc(=O)oc2c3c4c(cc12)CCCN4CCC3	1	14	6	-21	-19	37	.	.	.	.
Oc1ccc(/C=N/Nc2ccnc3cc(Cl)ccc23)cc1O	97*	65*	-17	-7	-11	5	106*	6	92*	1
